Drawing on PubChem BioAssay AID624012 (Broad Institute, 2012), this text covers AC50 for eight molecules.

Values joined by “and” are separate entries in the source; they are usually repeats but may differ in a detail not shown here. Identical values can stand only once.

The subject of this assay is S. cerevisiae growth in glycerol medium, OD600, 48 h. As to the kind of experiment: S. cerevisiae growth inhibition on glycerol, dose response, glycerol medium, plate reader, dry powder, set 4 (AID 624012). The gist of the method: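 Test system: Saccharomyces cerevisiae yeast whole cells, growth on glycerol / Medium: CSM-glycerol medium / Dosing: test compounds delivered into wells by pin transfer / Schedule: compound exposure 48 h at 30 °C, static, humidified / Measured by: optical density at 600 nm (absorbance) / Read-out: yeast growth inhibition seen as decreased OD600 signal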
In the case of `CCOC(=O)N1C(=O)C2(CCCCC2)N(c2ccc(C#N)cc2)C1=S`, the AC50 is 3.65 nM.

For the molecule `CCOC(=O)N1C(=O)C2(CCCCC2)N(c2ccc(C)cc2)C1=S`, the AC50 is 10.8 nM and 6.97 nM.

Take `CCOC(=O)N1C(=O)C2(CCCCC2)N(c2ccccc2)C1=S`: the AC50 was 14.6 nM.

With `CCOC(=O)N1C(=O)C2(CCCCC2)N(c2cccc(C)c2)C1=S`, the AC50 is 18.1 nM.

With `CCOC(=O)N1C(=O)C2(CCCCC2)N(c2ccc(Cl)cc2)C1=S`, the AC50 is 5.77 nM.

On to `C/C=C/[C@@H]1[C@H]2C[C@@H](C)CC[C@@H]2C(C)=C[C@H]1C(=O)c1c(O)c(-c2ccc(O)cc2)c[nH]c1=O`, for which the AC50 was 27.5 nM.

`CC1/C=C/C=C\C=C\C=C\C=C\C=C\C=C\C(O[C@H]2OC(C)C(O)C(N)C2O)CC2OC(O)(CC(O)CC(O)C(O)CCC(O)CC(O)CC(=O)OC(C)C(C)C1O)CC(O)C2C(=O)O` (stereo partly drawn): the AC50 is 274 nM.

Take `CCOC(=O)N1C(=O)C2(CCCCC2)N(c2ccc(F)cc2)C1=S`: the AC50 is 3.97 nM.
